Rows were chosen to be rich in hits. Some 3.7% of all compounds tested hit in one or more screens of this group.
HMGR II inh = inhibitors of class II HMG-CoA reductase from Enterococcus faecalis. 0.41% of 190,000 active. inhibition, % at 10 µM. purified E. faecalis HMGR, NADPH absorbance 340 nm kinetic. AID 1066;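 active = inhibition above a set limit, the median over all tested compounds plus 3 SD, cut at about 9.5% in these data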;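 note: enzyme runs in reverse so mevalonate oxidation gives rising NADPH absorbance; 0% = complete reaction with DMSO and 100% = background rate lacking mevalonate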
Insulin prom inh = TRM-6 insulin promoter activity inhibition; TRM-6 cells (human fetal islet line), insulin promoter-eGFP reporter, imaging; reporter expression induced with tamoxifen; inhibition, % at 2 µM; 0.9% of 130,000 active; AID 1273;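 active = inhibition above the mean plus 3 SD, with well images judged a real hit on visual review, cut at about 60% in these data, passing the limit was not always enough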
Yeast growth inh = yeast BB579 growth reduction in restrictive medium | S. cerevisiae BB579 growth, OD615, 48 h | inhibition, % at 10 µM | 0.51% of 140,000 active | AID 804;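 active = inhibition above a set limit, 3 SD over the mean compound inhibition, cut at about 44% in these data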
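Test system: DeaD yeast strain BB579 / Buffer or medium: restrictive glucose-based CSMM-D medium / Doses: single 10 µM dose / Schedule: 4 h cell preincubation, 48 h compound exposure, 30 °C humidified / Technique: culture absorbance at 615 nm / Controls: amphotericin B positive control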
Yeast lifespan up = extends the lifespan of yeast; S. cerevisiae growth with nicotinamide, OD615; deaD strain in restrictive glucose medium; inhibition of the nicotinamide effect, % at 10 µM; 0.68% of 130,000 active; AID 775;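 active = inhibition above a set limit, placed 3 SD over the median of all compounds, cut at about 26% in these data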;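 note: 0% = nicotinamide-treated wells and 100% = cells grown without nicotinamide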
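assay system = DeaD-strain S. cerevisiae | buffer or medium = restrictive glucose medium | reagent = 1.5 mM nicotinamide | compound = 10 µM single point, 0.25% DMSO | incubation = 48 h compound exposure at 30 °C, humidified | signal = OD615 measurement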
RAM inhibit = yeast RAM network inhibition; 1.8% of 190,000 active; inhibition, % at 50 µM; S. cerevisiae dse1pr::URA3 reporter, 5-FOA growth OD615, 2 d; analog-sensitive cbk1-as2 kinase mutant strain; AID 868;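 active = inhibition above a set limit, 3 SD over mean compound inhibition, cut at about 8.4% in these data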;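 note: 0% = DMSO-only wells with no growth and 100% = 10 µM 1-NA-PP1 full growth; inhibition rescues growth on 5-FOA so higher OD means more RAM inhibition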
Numbers without * were called inactive; nt = no result given.

SMILES	HMGR II inh	Insulin prom inh	Yeast growth inh	Yeast lifespan up	RAM inhibit
Cn1c(Cl)c(/C=N/OC(=O)c2ccccc2Cl)c2ccccc21	-1	-233	-59	-16	4
CCN=C1SC(C(=O)Nc2ccc(OC)cc2)CC(=O)N1CC (stereo not given)	-1	nt	nt	nt	1
C=CCN(C(=O)CNC(=O)c1ccco1)C(C(=O)NC1CCCCC1)c1ccccc1 (stereo not given)	-5	nt	-22	-19	9.2*
Nc1ccn([C@@H]2O[C@H](CO)[C@@H](O)C2O)c(=O)n1 (stereo not given in full)	4	nt	nt	nt	nt
CCOC(=O)Cc1nn(Cc2ccccc2)c(=O)c2ccccc12	14*	nt	nt	nt	-1
O=CC1=C(N2CCOCC2)/C(=C/c2ccc(Cl)cc2)CC1	3	nt	nt	nt	0
Cc1ccc(S(=O)(=O)Cc2c(C)noc2C)cc1	0	26	-52	-7	1
O=c1cnn([C@@H]2O[C@H](CO)[C@@H](O)[C@H]2O)c(=O)[nH]1	-7	-29	44*	12	0
CC(C)C(NC(=O)C12CC3CC(CC(C3)C1)C2)C(=O)N/N=C/C1=C(N2CCOCC2)C(=C\c2cccc([N+](=O)[O-])c2)/CC1 (stereo not given)	5	-2	-29	1	9.6*
COCCNC(=O)CCc1nnc(C2(c3ccc(Cl)cc3)CCC2)o1	13*	-5	nt	nt	0
O=C(/C=C/N1CCOCC1)c1ccc(-c2ccccc2)cc1	-2	60	99*	-32	2
N/C(=N\OC(=O)COc1ccc2ccccc2c1Br)c1ccccn1	0	nt	nt	nt	9.1*
Cc1ccc(S(=O)(=O)ON2C(=O)c3cccc4cccc(c34)C2=O)cc1	2	-7	-39	34*	2
Cc1sc2ncnc(OCC(=O)N3CCN(C(=O)c4ccco4)CC3)c2c1C	-2	33	nt	nt	2
COc1ccc2cc(C(=O)O)ccc2c1	0	9	84*	-29	-1
O=C(C1CCN(c2nnc(-n3cccc3)s2)CC1)N1CCN(c2cccc(C(F)(F)F)c2)CC1	0	29	17	-6	3
COc1cccc(N/C=C/c2onc(C)c2[N+](=O)[O-])c1	-6	-79	nt	nt	3
O=C(/C=C/c1ccc([N+](=O)[O-])s1)N1CCCCC1	-4	-328	nt	nt	0
O=C1NC(=O)C2(COC(c3ccccc3Cl)OC2)S1 (stereo not given)	-6	0	5	-4	0
O=C(Nc1nnc(CSCc2ccc(F)cc2)s1)c1ccc([N+](=O)[O-])cc1	-5	23	-6	8	3
CC(C)=CCN1CCN(Cc2nc(C(C)C)cs2)CC1CCO (stereo not given)	-1	nt	nt	nt	2
COCCNC(=O)c1c(N)n(-c2cccc(C)c2)c2nc3ccccc3nc12	1	nt	-28	2	10.0*
CCOC(=O)Cc1nn(Cc2ccc(Cl)cc2)c(=O)c2ccccc12	-5	nt	nt	nt	5
Cc1ccc(N=Cc2cccc(O)c2O)c(C)c1	4	nt	97*	-21	2
COc1ccc(C(=O)C(CN2CCOCC2)c2ccccc2)cc1F (stereo not given)	1	71*	-42	79*	2
SMILES	HMGR II inh	Insulin prom inh	Yeast growth inh	Yeast lifespan up	RAM inhibit
COc1cccc(/C=C/C(=O)Oc2ccc(C(=O)c3ccc(F)cc3)cc2)c1	-1	nt	-21	3	8.7*
COc1ccc(/C=C2\CCCC(C(=O)C(F)(F)F)=C2O)cc1	-2	-31	-48	-8	10.0*
c1csc(-c2nnc(N3CCOCC3)c3ccccc23)c1	11*	nt	nt	nt	1
CC(=O)NC12CC3CC(C1)CC(C(=O)Nc1nccs1)(C3)C2	-5	nt	-8	-6	10*
O=C(Nc1ccc2oc(-c3ccncc3)nc2c1)c1c(F)c(F)c(F)c(F)c1F	2	31	-83	1	6
Cc1ccc(N2C(=O)CC(N3CCc4ccccc43)C2=O)cc1Cl (stereo not given)	-5	nt	nt	nt	5
COCC(=O)Nc1ccc(S(=O)(=O)NCCc2ccccc2)cc1	-2	100*	5	-11	0
Fc1cccc(C2CCCCN2Cc2nc(C3CC3)no2)c1 (stereo not given)	6	nt	nt	nt	0

Screening results from PubChem BioAssay.
